The source of these data is ChEMBL document CHEMBL1914406, “Inhibitory effect of novel 5-O-acyl juglones on mammalian DNA polymerase activity, cancer cell growth and inflammatory response” (Bioorg Med Chem, 2011).

The target in data set [1] is DNA nucleotidylexotransferase (Bos taurus, UniProt P06526). The experiment in a line: Inhibition of calf thymus TdT using oligo(dT)18 (3'-OH) and dTTP as the DNA template-primer and nucleotide substrate after 60 mins. The method, boiled down: (§1)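 Compound in DMSO, sonicated 30 s. Premixed 0 °C, 10 min with enzyme (0.05 units) in 50 mM Tris-HCl pH 7.5, 1 mM DTT, 50% glycerol, 0.1 mM EDTA, then added to standard reaction mixture. Template-primers: poly(dA)/oligo(dT)18 (2/1) for pols, oligo(dT)18 for TdT, poly(rA)/oligo(dT)18 for HIV-1 RT, with [3H]dTTP. 60 min at 37 °C (Taq 74 °C). Activity relative to no-inhibitor control; mean ± SE of three experiments.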

In a further data set the target is DNA polymerase eta (Homo sapiens, UniProt Q9Y253). The experiment in a line: Inhibition of C-terminal His6-tagged human DNA polymerase eta (amino acids 1 to 511) using poly(dA)/oligo(dT)18 (A/T = 2/1) and dTTP as the DNA template-primer and nucleotide substrate after 60 mins. The procedure, abridged: as §1
The next data set has as its target DNA polymerase iota (Mus musculus, UniProt Q6R3M4). As to the kind of experiment: Inhibition of C-terminal His6-tagged mouse DNA polymerase iota using poly(dA)/oligo(dT)18 (A/T = 2/1) and dTTP as the DNA template-primer and nucleotide substrate after 60 mins. The procedure, abridged: as §1
Another data set concerns the target DNA polymerase kappa (Homo sapiens, UniProt Q9UBT6). As to the kind of experiment: Inhibition of C-terminal His6-tagged human DNA polymerase kappa (amino acids 1 to 560) using poly(dA)/oligo(dT)18 (A/T = 2/1) and dTTP as the DNA template-primer and nucleotide substrate after 60 mins. The method, boiled down:
as §1

Data set [2] can be described thus: Inhibition of cauliflower DNA polymerase alpha using poly(dA)/oligo(dT)18 (A/T = 2/1) and dTTP as the DNA template-primer and nucleotide substrate after 60 mins. Also on record: species or system Brassica oleracea var. botrytis. The procedure, abridged: as §1
Data set [3] can be described thus: Inhibition of Escherichia coli DNA polymerase 1 Klenow fragment using poly(dA)/oligo(dT)18 (A/T = 2/1) and dTTP as the DNA template-primer and nucleotide substrate after 60 mins. The method, boiled down: as §1
Data set [4] addresses DNA polymerase I, thermostable (Thermus aquaticus, UniProt P19821). As to the kind of experiment: Inhibition of Taq polymerase using poly(dA)/oligo(dT)18 (A/T = 2/1) and dTTP as the DNA template-primer and nucleotide substrate at 74 degree C after 60 mins. The procedure, abridged:
as §1

The nature of data set [5]: Inhibition of calf primase of DNA polymerase alpha. On the set-up: species or system Bos taurus. The procedure, abridged:
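Calf primase of pol α and mouse IMP dehydrogenase type II measured by standard assays per manufacturer's specifications. Activity relative to no-compound control (100%).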

Data set [6] deals with Human immunodeficiency virus type 1 reverse transcriptase (Human immunodeficiency virus 1, UniProt Q72547). As to the kind of experiment: Inhibition of HIV-1 reverse transcriptase using poly(rA)/oligo(dT)18(A/T = 2/1) and dTTP as the DNA template-primer and nucleotide substrate after 60 mins. The method, boiled down: as §1
The target in a further data set is Polynucleotide kinase (Enterobacteria phage T4, UniProt P06855). As to the kind of experiment: Inhibition of T4 polynucleotide kinase using 5'-hydroxyl termini of DNA and [gamma-32ATP] after 30 mins by liquid scintillation counting. Also on record: species or system Tequatrovirus T4.
The subject of another data set is RAW264.7. The experiment in a line: Cytotoxicity against mouse RAW264.7 cells at 5 uM. The following applies: raw264.7, 5 µM. It is filed as cell-based.
Data set [7] is described as follows: Cytotoxicity against mouse RAW264.7 cells. It is filed as cell-based. Conditions: read-out: LD50 (the source's name).
A short description of data set [8]: Inhibition of rice DNA polymerase lambda using poly(dA)/oligo(dT)18 (A/T = 2/1) and dTTP as the DNA template-primer and nucleotide substrate after 60 mins. Also on record: species or system Oryza sativa. The procedure, abridged: as §1
The target of another data set is Deoxyribonuclease-1 (Bos taurus, UniProt P00639). The experiment in a line: Inhibition of bovine deoxyribonuclease I by agarose gel electrophoresis.
For data set [9], the species on record is Bos taurus. The experiment in a line: Inhibition of calf DNA polymerase alpha using poly(dA)/oligo(dT)18 (A/T = 2/1) and dTTP as the DNA template-primer and nucleotide substrate at 10 uM after 60 mins. The method, boiled down: as §1
The species entered for a further data set is Homo sapiens. The experiment in a line: Inhibition of histidine-tagged human DNA polymerase gamma using poly(dA)/oligo(dT)18 (A/T = 2/1) and dTTP as the DNA template-primer and nucleotide substrate at 10 uM after 60 mins. The method, boiled down:
as §1

Data set [10] concerns the target T1, DNA polymerase kappa (Homo sapiens) (UniProt Q9UBT6).
T1 sequence (whole entry): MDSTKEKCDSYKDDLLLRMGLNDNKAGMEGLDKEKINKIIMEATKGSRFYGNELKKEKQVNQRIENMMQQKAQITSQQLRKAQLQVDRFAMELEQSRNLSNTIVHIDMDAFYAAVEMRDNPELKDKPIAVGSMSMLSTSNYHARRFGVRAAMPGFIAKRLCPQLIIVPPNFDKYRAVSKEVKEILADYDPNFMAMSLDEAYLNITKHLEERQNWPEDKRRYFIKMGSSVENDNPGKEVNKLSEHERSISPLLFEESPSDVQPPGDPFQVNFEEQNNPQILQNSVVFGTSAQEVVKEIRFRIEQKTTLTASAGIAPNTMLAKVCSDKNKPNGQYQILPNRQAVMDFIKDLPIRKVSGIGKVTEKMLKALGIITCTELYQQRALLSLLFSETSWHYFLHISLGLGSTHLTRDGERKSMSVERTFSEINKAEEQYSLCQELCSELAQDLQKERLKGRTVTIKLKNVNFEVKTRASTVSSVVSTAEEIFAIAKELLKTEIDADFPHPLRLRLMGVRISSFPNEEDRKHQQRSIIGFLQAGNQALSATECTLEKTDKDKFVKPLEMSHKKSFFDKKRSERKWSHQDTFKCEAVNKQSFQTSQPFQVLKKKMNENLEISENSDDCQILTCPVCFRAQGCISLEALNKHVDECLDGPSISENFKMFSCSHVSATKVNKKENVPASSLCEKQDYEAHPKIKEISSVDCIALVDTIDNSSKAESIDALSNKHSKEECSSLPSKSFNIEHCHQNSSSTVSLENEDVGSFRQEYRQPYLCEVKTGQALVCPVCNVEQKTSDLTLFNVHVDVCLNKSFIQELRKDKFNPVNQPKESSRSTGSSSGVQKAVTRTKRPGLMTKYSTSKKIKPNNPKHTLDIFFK
The experiment in a line: Inhibition of C-terminal His6-tagged human DNA polymerase kappa (amino acids 1 to 560) using poly(dA)/oligo(dT)18 (A/T = 2/1) and dTTP as the DNA template-primer and nucleotide substrate at 10 uM after 60 mins.

For data set [11], the species on record is Bos taurus. The experiment in a line: Inhibition of calf DNA polymerase alpha using bovine deoxyribonuclease 1-treated DNA and dNTP as the DNA template-primer and nucleotide substrate at 10 uM after 60 mins.
A further data set concerns the target DNA polymerase beta (Rattus norvegicus, UniProt P06766). As to the kind of experiment: Inhibition of rat pol beta using poly(dA)/oligo(dT)18 (A/T = 2/1) and dTTP as the DNA template-primer and nucleotide substrate after 60 mins. The procedure, abridged: as §1
The target in a further data set is DNA polymerase lambda (Homo sapiens, UniProt Q9UGP5). The experiment in a line: Inhibition of His-tagged human DNA polymerase lambda using poly(dA)/oligo(dT)18 (A/T = 2/1) and dTTP as the DNA template-primer and nucleotide substrate after 60 mins. The procedure, abridged: as §1

Active and inactive are the calls of the source. No cut-off for these calls is given here.

Chain of Polynucleotide kinase (P06855 whole entry): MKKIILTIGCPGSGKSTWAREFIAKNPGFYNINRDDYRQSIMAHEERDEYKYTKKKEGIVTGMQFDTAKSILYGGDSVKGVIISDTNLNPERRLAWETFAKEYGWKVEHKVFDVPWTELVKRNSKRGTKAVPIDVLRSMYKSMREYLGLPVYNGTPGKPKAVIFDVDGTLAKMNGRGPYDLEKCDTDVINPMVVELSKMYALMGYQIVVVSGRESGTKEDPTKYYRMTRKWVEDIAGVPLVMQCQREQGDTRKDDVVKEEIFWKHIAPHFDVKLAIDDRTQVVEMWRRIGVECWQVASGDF
Chain of DNA polymerase I, thermostable (P19821 whole entry): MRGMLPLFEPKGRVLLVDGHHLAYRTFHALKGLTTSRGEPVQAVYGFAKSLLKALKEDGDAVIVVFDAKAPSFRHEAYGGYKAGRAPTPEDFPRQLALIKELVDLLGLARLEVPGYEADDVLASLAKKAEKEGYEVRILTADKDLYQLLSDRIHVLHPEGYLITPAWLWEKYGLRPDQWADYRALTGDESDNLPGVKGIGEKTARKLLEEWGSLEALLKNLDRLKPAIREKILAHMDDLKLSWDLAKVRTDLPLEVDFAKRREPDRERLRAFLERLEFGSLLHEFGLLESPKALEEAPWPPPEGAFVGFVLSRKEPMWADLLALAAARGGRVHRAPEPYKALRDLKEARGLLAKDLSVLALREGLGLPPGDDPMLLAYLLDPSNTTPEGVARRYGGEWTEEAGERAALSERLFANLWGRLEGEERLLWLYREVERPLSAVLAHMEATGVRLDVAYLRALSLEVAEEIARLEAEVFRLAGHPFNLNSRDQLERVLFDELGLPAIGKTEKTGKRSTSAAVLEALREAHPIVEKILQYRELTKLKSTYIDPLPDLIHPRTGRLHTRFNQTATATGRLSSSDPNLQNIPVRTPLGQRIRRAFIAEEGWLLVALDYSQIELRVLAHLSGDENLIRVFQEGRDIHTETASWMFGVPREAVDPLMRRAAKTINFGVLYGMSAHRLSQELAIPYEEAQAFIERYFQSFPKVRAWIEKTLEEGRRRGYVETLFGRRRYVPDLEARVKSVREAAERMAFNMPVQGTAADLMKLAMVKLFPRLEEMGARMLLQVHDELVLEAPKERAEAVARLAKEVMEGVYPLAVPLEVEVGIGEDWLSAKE
Chain of DNA polymerase iota (Q6R3M4 whole entry, the tested form may be a part): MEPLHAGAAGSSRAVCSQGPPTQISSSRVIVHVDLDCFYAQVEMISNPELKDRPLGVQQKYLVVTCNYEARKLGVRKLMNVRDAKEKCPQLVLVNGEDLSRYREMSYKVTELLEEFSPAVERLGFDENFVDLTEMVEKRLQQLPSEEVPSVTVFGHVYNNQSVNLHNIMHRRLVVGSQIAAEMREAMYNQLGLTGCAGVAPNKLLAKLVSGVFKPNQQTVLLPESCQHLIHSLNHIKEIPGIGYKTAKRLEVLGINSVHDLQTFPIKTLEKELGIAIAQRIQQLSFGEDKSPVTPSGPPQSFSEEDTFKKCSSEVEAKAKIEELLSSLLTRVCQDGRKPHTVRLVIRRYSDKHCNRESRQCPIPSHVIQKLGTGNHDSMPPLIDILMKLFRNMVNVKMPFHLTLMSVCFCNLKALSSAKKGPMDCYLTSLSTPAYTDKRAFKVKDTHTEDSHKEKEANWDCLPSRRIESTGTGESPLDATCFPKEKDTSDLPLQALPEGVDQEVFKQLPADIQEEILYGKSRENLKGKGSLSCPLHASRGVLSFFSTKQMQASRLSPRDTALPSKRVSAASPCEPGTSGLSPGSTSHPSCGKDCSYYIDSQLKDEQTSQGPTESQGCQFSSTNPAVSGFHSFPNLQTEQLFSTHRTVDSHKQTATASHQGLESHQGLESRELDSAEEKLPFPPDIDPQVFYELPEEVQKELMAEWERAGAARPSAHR
Chain of DNA polymerase eta (Q9Y253 whole entry, the tested form may be a part): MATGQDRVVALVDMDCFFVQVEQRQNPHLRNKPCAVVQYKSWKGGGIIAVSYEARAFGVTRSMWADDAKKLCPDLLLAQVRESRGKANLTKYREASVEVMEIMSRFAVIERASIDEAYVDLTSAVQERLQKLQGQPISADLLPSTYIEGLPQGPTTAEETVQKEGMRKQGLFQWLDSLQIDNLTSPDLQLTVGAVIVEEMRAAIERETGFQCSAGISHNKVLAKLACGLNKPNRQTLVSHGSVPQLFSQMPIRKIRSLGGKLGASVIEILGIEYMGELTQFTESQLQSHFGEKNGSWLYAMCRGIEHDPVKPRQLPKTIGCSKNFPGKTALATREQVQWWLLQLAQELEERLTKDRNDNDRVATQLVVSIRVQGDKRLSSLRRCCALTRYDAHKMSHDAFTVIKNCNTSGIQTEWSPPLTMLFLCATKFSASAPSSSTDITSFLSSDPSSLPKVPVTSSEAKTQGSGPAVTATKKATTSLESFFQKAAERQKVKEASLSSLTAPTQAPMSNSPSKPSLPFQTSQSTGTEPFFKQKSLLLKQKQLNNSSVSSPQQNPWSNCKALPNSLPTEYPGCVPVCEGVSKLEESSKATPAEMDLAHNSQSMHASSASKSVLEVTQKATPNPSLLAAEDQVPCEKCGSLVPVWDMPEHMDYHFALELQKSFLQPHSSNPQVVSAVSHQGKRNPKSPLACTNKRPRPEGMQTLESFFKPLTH
Chain of DNA polymerase lambda (Q9UGP5 whole entry): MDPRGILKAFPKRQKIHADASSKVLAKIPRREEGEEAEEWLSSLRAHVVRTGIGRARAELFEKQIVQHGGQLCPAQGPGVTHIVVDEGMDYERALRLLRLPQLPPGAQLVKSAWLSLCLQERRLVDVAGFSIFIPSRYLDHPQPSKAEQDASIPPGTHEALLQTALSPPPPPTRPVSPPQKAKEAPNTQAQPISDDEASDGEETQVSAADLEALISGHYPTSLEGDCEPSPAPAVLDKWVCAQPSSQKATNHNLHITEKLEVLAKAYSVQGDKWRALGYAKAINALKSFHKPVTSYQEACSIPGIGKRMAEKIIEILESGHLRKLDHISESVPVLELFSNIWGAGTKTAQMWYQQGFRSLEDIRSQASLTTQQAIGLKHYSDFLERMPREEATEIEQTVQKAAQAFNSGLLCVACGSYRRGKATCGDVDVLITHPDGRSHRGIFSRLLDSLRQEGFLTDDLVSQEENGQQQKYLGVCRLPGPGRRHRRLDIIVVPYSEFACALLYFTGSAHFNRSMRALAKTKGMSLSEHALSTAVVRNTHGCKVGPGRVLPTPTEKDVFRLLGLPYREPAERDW
Chain of Deoxyribonuclease-1 (P00639 whole entry): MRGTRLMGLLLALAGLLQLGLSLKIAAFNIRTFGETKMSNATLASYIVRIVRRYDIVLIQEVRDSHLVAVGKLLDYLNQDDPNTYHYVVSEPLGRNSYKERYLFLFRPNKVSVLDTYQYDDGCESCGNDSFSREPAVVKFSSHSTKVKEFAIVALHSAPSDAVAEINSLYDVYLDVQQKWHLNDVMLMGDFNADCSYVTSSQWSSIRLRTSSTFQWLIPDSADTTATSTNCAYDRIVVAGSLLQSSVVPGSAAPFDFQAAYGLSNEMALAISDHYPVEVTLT
Chain of DNA nucleotidylexotransferase (P06526 whole entry): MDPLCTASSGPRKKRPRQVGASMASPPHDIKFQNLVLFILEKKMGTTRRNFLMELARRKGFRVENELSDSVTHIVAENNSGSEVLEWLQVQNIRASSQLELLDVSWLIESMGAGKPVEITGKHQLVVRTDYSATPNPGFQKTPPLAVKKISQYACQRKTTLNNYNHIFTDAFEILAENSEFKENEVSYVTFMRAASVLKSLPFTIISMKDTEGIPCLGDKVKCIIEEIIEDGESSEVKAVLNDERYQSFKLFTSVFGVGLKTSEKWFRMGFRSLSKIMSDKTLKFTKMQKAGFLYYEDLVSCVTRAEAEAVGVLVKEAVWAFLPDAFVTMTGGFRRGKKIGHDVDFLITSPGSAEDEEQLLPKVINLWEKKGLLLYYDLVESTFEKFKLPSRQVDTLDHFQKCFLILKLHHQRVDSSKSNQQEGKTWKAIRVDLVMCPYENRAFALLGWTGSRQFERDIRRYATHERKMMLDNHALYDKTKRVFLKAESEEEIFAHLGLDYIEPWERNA

As usually defined, the IC50 is the concentration needed to halve the response being measured. A higher IC50 goes with lower potency. With `CCCCCCCC/C=C\CCCCCCCC(=O)Oc1cccc2c1C(=O)C=CC2=O`, the IC50 in [1] was 11.9 µM; on DNA polymerase eta, 8.4 µM; at DNA polymerase iota, 8.7 µM; on DNA polymerase kappa, 8.1 µM; in data set [2], over 200 µM; in data set [3] it was over 100 µM. Further, the IC50 in data set [4] was over 100 µM; in [5], over 100 µM; in data set [6], over 100 µM; against Polynucleotide kinase, over 100 µM; in data set [8] it was over 200 µM; against Deoxyribonuclease-1, over 100 µM. The half-inhibitory concentration (IC50) worked out at 11.5 µM at DNA polymerase beta and 10.2 µM on DNA polymerase lambda. Further, the Activity result in the data set on RAW264.7 is “Non-toxic”. In addition, the CC50 in [7] is over 10 µM. The inhibition entry (in the data set filed under Bos taurus [9]; in the data set filed under Homo sapiens; in data set [10]; in the data set listed under Bos taurus [11]) was “Active” in each case.

Regarding `CCCCCCCCCCCC(=O)Oc1cccc2c1C(=O)C=CC2=O`, the IC50 in data set [1] was 8.4 µM; at DNA polymerase eta, 6.9 µM; at DNA polymerase iota it was 7.1 µM; against DNA polymerase kappa, 6.8 µM; in [2], over 100 µM; in [3], over 100 µM. Further, the IC50 (in [4]; in data set [5]; in [6]; at Polynucleotide kinase; in [8]; at Deoxyribonuclease-1) was over 100 µM throughout. Besides, the IC50 on DNA polymerase beta came out at 7.6 µM; on DNA polymerase lambda it was 7 µM. Also, the Activity entry with RAW264.7 is given as “Non-toxic”. The CC50 in data set [7] was over 10 µM. The inhibition entry (in the data set filed under Bos taurus [9]; in the data set filed under Homo sapiens; in data set [10]; in the data set listed under Bos taurus [11]) was “Active” in each case.
